Screening results (PubChem BioAssay)
Shown are actives, neighbours in structure and some others; about 2.6% of the full set was active somewhere.
VIM-2 inhibitor: blocks Pseudomonas aeruginosa VIM-2 metallo-beta-lactamase; purified VIM-2, nitrocefin hydrolysis, epi-absorbance fluorescence; inhibition, % at 5.6 µM; 290,000 tested, 0.89% active;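 active = inhibition above the mean of all tested compounds plus 3 SD, cutoff set per screening run, cut at about 7.5% in these data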;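 also: red hydrolysis product quenches plate fluorescence so inhibitors raise well fluorescence; 0% = enzyme with DMSO and 100% = DMSO without enzyme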
ARFGAP1 inh: rat ARFGAP1 inhibition | Q62848 | Arfgap1-stimulated ARF1 GTP hydrolysis, GDP FP detection | inhibition, % at 16.5 µM | 360,000 tested, 0.26% active | AID 651572;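 active = inhibition above a per-plate limit, mean inhibition of low control wells plus 3 SD, cut at about 25% in these data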;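 also: 0% = DMSO wells with enzyme and 100% = wells lacking Arfgap1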
Target sequence (Q62848 1-136 limits assumed): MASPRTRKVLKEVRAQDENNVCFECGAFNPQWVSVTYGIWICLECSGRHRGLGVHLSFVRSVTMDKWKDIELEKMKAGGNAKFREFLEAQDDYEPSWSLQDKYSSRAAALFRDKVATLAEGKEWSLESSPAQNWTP
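system = rat Arfgap1 catalytic domain, aa 1-136 | technique = FP, GDP Alexa 633 tracer displaced from anti-GDP antibody, 620/688 nm | compound = one concentration, 16.5 µM, DMSO 1.26% | medium = HEPES-based buffer, pH 7.5 | timing = compound-enzyme preincubation 20 min, reaction 120 min, detection 60 min, 25 °C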
ASAP1 GAP inh: blocks human ASAP1-stimulated Arf1 GTP hydrolysis; Q9ULH1; GDP FP detection; inhibition, % at 16.5 µM; 360,000 tested, 0.19% active; in the data active = inhibition above about 25%;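 also: 0% = vehicle with enzyme and substrate and 100% = no enzyme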
IMP-1 inhibitor: inhibitors of Pseudomonas aeruginosa IMP-1 metallo-beta-lactamase; purified IMP-1, nitrocefin hydrolysis, epi-absorbance fluorescence; inhibition, % at 5.6 µM; 290,000 tested, 0.45% active; AID 1556;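 active = inhibition above the mean plus 3 SD of all compounds in the same screening run, cut at about 4.5% in these data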;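 also: 0% = IMP-1 with DMSO and 100% = DMSO wells lacking enzyme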
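System: purified IMP-1 / Input: IMP-1 dispensed at 0.2 nM / Medium: 50 mM HEPES pH 7.1, 50 µM ZnSO4, 0.05% Brij 35 / Timing: 15 min enzyme–compound preincubation, then 25 min nitrocefin reaction, 25 °C / Technique: plate fluorescence quenching by hydrolysis product, ex 480/em 530 nm / Repeats: singlicate testing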
PHOSPHO1 inh: inhibitors of human PHOSPHO1 phosphatase | recombinant PHOSPHO1, absorbance phosphatase assay | inhibition, % at 13.3 µM | Q8TCT1 | 290,000 tested, 1.1% active; in the data active = inhibition above about 60%
Calb FLC: C. albicans growth modulation with fluconazole. C. albicans CaCi-2 + fluconazole, Alamar Blue growth, 48 h. growth inhibition, % (no concentration beside the values). 300,000 tested, 0.57% active. AID 1979;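 active = growth inhibition above about 58% in most replicates, limit read from the data, passing the limit was not always enough; inconclusive = exactly half the replicates above a set limit; inactive = most replicates below a set limit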;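 also: all wells also contain fluconazole at 8 µg/ml as a sub-toxic cotreatment; 0% = median of DMSO wells and 100% = median of geldanamycin control wells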
VIM-2 inh confirm: VIM-2 inhibition, confirmation assay; shares compounds with IMP-1 inhibitor; purified VIM-2 enzyme, nitrocefin absorbance; inhibition, % at 5.6 µM; 200 tested, 73% active; AID 1860; in the data active = inhibition above about 8%;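 also: 0% = enzyme with vehicle and 100% = no enzyme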
TEM-1 counter: blocks E. coli TEM-1 beta-lactamase, VIM-2 IMP-1 counter-screen. shares compounds with IMP-1 inhibitor. nitrocefin absorbance inhibition. inhibition, % at 5.6 µM. 200 tested, 50% active. AID 2184; in the data active = inhibition above about 0.66%
Target sequence (P62593 whole entry, looked up): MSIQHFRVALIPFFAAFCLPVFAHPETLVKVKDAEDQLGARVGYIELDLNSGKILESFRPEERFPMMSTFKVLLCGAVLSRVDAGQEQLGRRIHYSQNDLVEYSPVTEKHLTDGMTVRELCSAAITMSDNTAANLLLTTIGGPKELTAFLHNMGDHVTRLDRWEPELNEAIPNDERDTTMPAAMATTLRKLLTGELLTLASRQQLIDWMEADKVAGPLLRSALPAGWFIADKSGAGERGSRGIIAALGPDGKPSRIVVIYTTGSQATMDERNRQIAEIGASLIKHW
IMP-1 inh conf: confirmation of P. aeruginosa IMP-1 metallo-beta-lactamase inhibitors. shares compounds with IMP-1 inhibitor. purified IMP-1 enzyme, absorbance substrate hydrolysis. inhibition, % at 5.6 µM. 200 tested, 60% active. AID 2189; in the data active = inhibition above about 4.9%;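 also: 0% = enzyme with vehicle and 100% = vehicle without enzyme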
The depositor's hits bear a star; ? = inconclusive; nt = no result shown.

SMILES	VIM-2 inhibitor	ARFGAP1 inh	ASAP1 GAP inh	IMP-1 inhibitor	PHOSPHO1 inh	Calb FLC	VIM-2 inh confirm	TEM-1 counter	IMP-1 inh conf
CSc1nc(NCC(C)O)c2c3c(sc2n1)CN(C)CC3 (configuration not stated)	5	-5	-12	-3	nt	-1	nt	nt	nt
C[C@H]1Cn2cnc(C(=O)Nc3cccc(Cl)c3)c2C(=O)N1	nt	-9	-6	nt	nt	nt	nt	nt	nt
C/C(=N\O)c1ccc2c3c([nH]c2c1)CCCC3	23*	17	-2	8.6*	10	15	37*	-3	4.8*
COC(=O)c1sccc1NC(=O)c1ccc(C#N)cc1	16*	nt	nt	32*	33	0	14*	0	22*
CCCCCCCCCCCCN1CCSCCS1(=O)=O	nt	0	2	nt	nt	nt	nt	nt	nt
N=C1/C(=C\c2coc3ccccc3c2=O)C(=O)N=C2SC=CN12	9.3*	-2	8	8.6*	-15	-1	16*	3.6*	12*
C=CCOc1ccc(C2C(C(=O)c3cccs3)=C(O)C(=O)N2c2nnc(C)s2)cc1 (configuration not stated)	18*	-8	-6	13*	nt	1	2	2.6*	0
O=[n+]1c2c(n([O-])c3ccccc31)CCCC2	13*	3	7	35*	11	26	0	-1	-3
NS(=O)(=O)c1ccc(NC(=O)c2cccc(N3C(=O)c4ccccc4C3=O)c2)cc1	9.6*	4	9	25*	16	5	3	-2	17*
CCOC(=O)[C@@H]1CSCCS(=O)(=O)N1Cc1ccc(C(F)(F)F)cc1	nt	2	2	nt	nt	nt	nt	nt	nt
CC(C)c1nnc(N2C(=O)C(O)=C(C(=O)c3cccs3)C2c2ccccc2)s1 (configuration not stated)	17*	1	-1	7.2*	42	?	0	0	-2
Nc1ccc2nc3c(=O)n(C4CCCCC4)c(=O)[nH]c3nc2c1	21*	-1	-5	24*	-168	-11	23*	30*	16*
CN(C)CCOC(=O)NC12CC3CC(CC(C3)C1)C2	0	-7	8	-2	32	-2	nt	nt	nt
Cc1nnc(SCc2cc([N+](=O)[O-])cc3c2OCOC3)n(N)c1=O	-3	14	-4	-1	20	-5	nt	nt	nt
CC(C)n1cc(/C=C/c2cc[n+](C)cc2)c2ccccc21	18*	5	2	12*	-153	87*	14*	6.7*	8.4*
CN(C(=O)c1ccc(NC(=O)Cc2cccc(NC(=O)C3CCN(C(=O)CCc4ccccc4)CC3)c2)cc1)C1CC1	nt	2	14	nt	nt	nt	nt	nt	nt
Nc1ccc2nc(SCC(=O)N3CCOCC3)sc2c1	-1	5	10	-4	8	-14	nt	nt	nt
Cc1ccccc1NC(=O)CN1C(=O)S/C(=C\c2cccn2-c2cccc(C(=O)O)c2)C1=O	-2	-3	1	-2	46	-2	nt	nt	nt
CCc1cc(=O)oc2cc(C)c(CN3CCCC(C)C3)c(O)c12 (configuration not stated)	8.4*	-1	13	16*	-7	-24	10*	-3	1
CN(C)c1ccc(/C=N/N(CCO)C2=NS(=O)(=O)c3ccccc32)cc1	42*	1	13	18*	-5	0	40*	42*	30*
COC(=O)[C@]12C[C@H](CC(=O)NCc3ccc(OC)c(OC)c3)C(=O)N(Cc3ccccc3)C1=C[C@H](C1CCCC1)O[C@@H]2C	nt	2	-15	nt	nt	nt	nt	nt	nt
CCOc1ccc(NC(=O)c2c(NC(=O)CN3CCN(C)CC3)sc3c2CCC3)cc1	9.6*	-11	1	4.7*	33	0	16*	-3	2
